From ChEMBL document CHEMBL3414478, “Activity of 2-aryl-2-(3-indolyl)acetohydroxamates against drug-resistant cancer cells” (J Med Chem, 2015)
Activity calls are given as the source filed them. No cut-off for these calls is given here.

What was measured:
[1] = system: MCF7; assay: Antiproliferative activity against human MCF7 cells assessed as reduction in cell viability after 48 hrs by MTT assay; format: functional, cell-based; conditions: MCF7, 48 h
In short: (§1)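 MTT assay. HeLa and U87 cells were grown in DMEM + 10% FBS, and MCF-7 cells in RPMI + 10% FBS. Cells were seeded at 4 × 10³/well, grown 24 h, then exposed to 0.001–100 μM for 48 h. 0.1% DMSO was the negative control and 1 μM PAO the positive control. Quadruplicate wells, ≥2 repeats.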

[2] = system: HeLa; assay: Antiproliferative activity against human HeLa cells assessed as reduction in cell viability after 48 hrs by MTT assay; format: functional, cell-based; in short: as §1
[3] = Antiproliferative activity against human GBM 031810 cells assessed as reduction in cell viability after 48 hrs by MTT assay; format: functional; conditions: GBM 031810, 48 h
In short: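 Patient-derived glioblastoma neurosphere culture GBM 031810, kept in Neurobasal medium with B27, Glutamax, FGF-2 (20 ng/ml), EGF (20 ng/ml) and heparin; growth factors renewed twice weekly. GI50 is the average ± SD of three determinations.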

[4] = Antiproliferative activity against human U87 cells assessed as reduction in cell viability after 48 hrs by MTT assay; format: functional, U-87MG ATCC; conditions: U-87 MG; in short: as §1
[5] = system: NHDF; assay: Cytotoxicity against human NHDF cells assessed as cell growth after 48 hrs by MTT assay; format: cell-based
In short: (§2)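 Normal fibroblasts (NHDF, NHLF) were grown in FGM-2 medium at 37 °C, 5% CO2, seeded at 4 × 10³/well and grown 24 h. Controls were 0.1% DMSO and 1 μM PAO. Quadruplicate wells, repeated at least twice.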

[6] = Cytotoxicity against human NHLF cells assessed as cell growth after 48 hrs by MTT assay; format: cell-based; in short: as §2
[7] = system: U-87MG ATCC; assay: Antiproliferative activity against human U87 cells assessed as reduction in cell viability up to 100 uM after 48 hrs by MTT assay; format: functional, cell-based
In short: (§3)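 Cells (U87 in DMEM, A549 in RPMI with 10% heat-inactivated FBS) were seeded at 4 × 10³/well, grown 24 h, then exposed to 0.001–100 μM compound (DMSO stocks) for 48 h at 37 °C, 5% CO₂. Quadruplicates, repeated at least twice; 0.1% DMSO negative control, 1 μM PAO positive control.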

[8] = system: A549; assay: Antiproliferative activity against human A549 cells assessed as reduction in cell viability up to 100 uM after 48 hrs by MTT assay; format: functional, cell-based; in short: as §3
[9] = system: U-87MG ATCC; assay: Redifferentiation of human U87 cells assessed as nonmalignant state resembling reactive astrocyte/phenotype at 7 uM after 3 days; format: functional, cell-based; conditions: in the assay text read “33 days” for “3 days”
In short: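 U87 cells were plated at 5 × 10⁴/well in DMEM/10% FBS. Next day they were re-fed and dosed at final concentrations between 15 and 5 μM, with medium not replaced afterwards. Morphology was followed for several weeks (33-day treatment shown at 7 μM) against untreated cells.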

[10] = Antiproliferative activity against human U373 cells assessed as global growth ratio measured as cell growth at 25 uM after 24 hrs by Quantitative videomicroscopy relative to untreated control; format: functional, U-373MG ATCC; conditions: in the assay text read “after 72 hrs” for “after 24 hrs”
In short: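 U373 cells were grown in RPMI + 10% heat-inactivated FBS and followed by computer-assisted phase-contrast videomicroscopy with 25 μM compound. The global growth ratio is the mean cell count per image at 24, 48 or 72 h divided by the count at 0 h, then normalised to the same ratio in the untreated control.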

Structure (SMILES): O=C(NO)C(c1ccccc1)c1c(-c2ccc3ccccc3c2)n(Cc2ccccc2)c2ccccc12 (centres undefined)
- IC50 [1]: 5.5 µM
- IC50 [2]: 5.4 µM

Structure (SMILES): NC(=O)C(c1ccccc1)c1c(-c2ccc3ccccc3c2)[nH]c2ccccc12 (centres undefined)
- IC50 [1]: 11.6 µM
- IC50 [2]: 9.3 µM

Structure (SMILES): Cc1ccc(C(C(=O)NO)c2c(-c3ccc4ccccc4c3)[nH]c3ccccc23)cc1 (centres undefined)
- IC50 [1]: 4.9 µM
- IC50 [2]: 6.3 µM

Structure (SMILES): Cc1ccc(C(C(=O)NO)c2c(-c3ccc4ccccc4c3)[nH]c3ccccc23)cc1C (centres undefined)
- IC50 [1]: 2.5 µM
- IC50 [2]: 2.7 µM

Structure (SMILES): CC(C)c1ccc(C(C(=O)NO)c2c(-c3ccc4ccccc4c3)[nH]c3ccccc23)cc1 (centres undefined)
- GI50 [3]: 3.4 µM
- GI50 [4]: 5 µM
- IC50 [1]: 1.4 µM
- IC50 [2]: 0.68 µM

Structure (SMILES): O=C(NO)C(c1ccccc1)c1c(-c2cccc3ccccc23)[nH]c2ccccc12 (centres undefined)
- IC50 [1]: 32 µM
- IC50 [2]: 25.7 µM

Structure (SMILES): CCCCn1c(-c2ccc3ccccc3c2)c(C(C(=O)NO)c2ccc(C(C)C)cc2)c2ccccc21 (centres undefined)
- IC50 [1]: 7.7 µM
- IC50 [2]: 6.6 µM

Structure (SMILES): COc1ccc(C(C(=O)NO)c2c(-c3ccc4ccccc4c3)[nH]c3ccccc23)cc1OC (centres undefined)
- IC50 [1]: 2.4 µM
- IC50 [2]: 26.9 µM

Structure (SMILES): O=C(NO)C(c1ccc([N+](=O)[O-])cc1)c1c(-c2ccccc2)[nH]c2ccccc12 (centres undefined)
- IC50 [1]: > 50 µM
- IC50 [2]: > 50 µM

Structure (SMILES): Cc1cccc(C(C(=O)NO)c2c(-c3ccc4ccccc4c3)[nH]c3ccccc23)c1 (centres undefined)
- IC50 [1]: 7.4 µM
- IC50 [2]: 6.9 µM

Structure (SMILES): Cc1ccc2[nH]c(-c3ccc4ccccc4c3)c(C(C(=O)NO)c3ccccc3)c2c1 (centres undefined)
- IC50 [1]: > 50 µM
- IC50 [2]: > 50 µM

Structure (SMILES): Cn1c(-c2ccc3ccccc3c2)c(C(C(=O)NO)c2cccc(F)c2)c2ccccc21 (centres undefined)
- IC50 [1]: 25.7 µM
- IC50 [2]: 36.8 µM

Structure (SMILES): Cc1[nH]c2ccccc2c1C(C(=O)NO)c1ccccc1 (centres undefined)
- IC50 [1]: > 50 µM
- IC50 [2]: > 50 µM

Structure (SMILES): O=C(NO)C(c1ccccc1)c1c(-c2ccccc2)[nH]c2ccccc12 (centres undefined)
- IC50 [1]: 31 µM
- IC50 [2]: 23 µM

Structure (SMILES): O=C(NO)C(c1ccc(Cl)c(Cl)c1)c1c(-c2ccc3ccccc3c2)[nH]c2ccccc12 (centres undefined)
- IC50 [1]: 12.2 µM
- IC50 [2]: 31.7 µM

Structure (SMILES): COc1ccc2[nH]c(-c3ccc4ccccc4c3)c(C(C(=O)NO)c3ccccc3)c2c1 (centres undefined)
- IC50 [1]: > 50 µM
- IC50 [2]: > 50 µM

Structure (SMILES): CN(C)c1ccc(C(C(=O)NO)c2c(-c3ccc4ccccc4c3)[nH]c3ccccc23)cc1 (centres undefined)
- GI50 [3]: 5.6 µM
- Activity [5]: Non-toxic
- Activity [6]: Non-toxic
- IC50 [1]: 1.1 µM
- IC50 [2]: 0.6 µM

Structure (SMILES): CCCCn1c(-c2ccc3ccccc3c2)c(C(C(=O)NO)c2ccccc2)c2ccccc21 (centres undefined)
- IC50 [1]: 7.8 µM
- IC50 [2]: 5.6 µM

Structure (SMILES): Cn1c(-c2ccc3ccccc3c2)c(C(C(=O)NO)c2ccccc2)c2ccccc21 (centres undefined)
- IC50 [1]: 10 µM
- IC50 [2]: 19.7 µM

Structure (SMILES): CCOc1ccc(C(C(=O)NO)c2c(-c3ccc4ccccc4c3)[nH]c3ccccc23)cc1 (centres undefined)
- IC50 [1]: 8.5 µM
- IC50 [2]: 17.3 µM

Structure (SMILES): COc1cc([C@@H]2c3cc4c(cc3[C@H](O)[C@H]3COC(=O)[C@H]23)OCO4)cc(OC)c1OC
- Activity [7]: inactive
- Activity [8]: inactive

Structure (SMILES): O=C(NO)C(c1cccc(F)c1)c1c(-c2ccc3ccccc3c2)[nH]c2ccccc12 (centres undefined)
- IC50 [1]: 20.4 µM
- IC50 [2]: 32.9 µM

Structure (SMILES): O=C(NO)C(c1ccccc1)c1c(-c2ccc3ccccc3c2)[nH]c2ccccc12 (centres undefined)
- GI50 [3]: 0.8 µM
- Activity [5]: Non-toxic
- Activity [6]: Non-toxic
- IC50 [1]: 3.4 µM
- Activity [9]: Active
- Activity [10]: 30%
- IC50 [2]: 3.6 µM

Structure (SMILES): CCC(C)n1c(-c2ccc3ccccc3c2)c(C(C(=O)NO)c2ccccc2)c2ccccc21 (centres undefined)
- IC50 [1]: 9.3 µM
- IC50 [2]: 9.8 µM

Structure (SMILES): COc1ccc(-c2[nH]c3ccccc3c2C(C(=O)NO)c2ccccc2)cc1 (centres undefined)
- IC50 [1]: > 50 µM
- IC50 [2]: > 50 µM

Structure (SMILES): O=C(NO)C(c1ccccc1)c1c(-c2ccccc2[N+](=O)[O-])[nH]c2ccccc12 (centres undefined)
- IC50 [1]: > 50 µM
- IC50 [2]: > 50 µM

Structure (SMILES): N#CC(c1ccccc1)c1c(-c2ccc3ccccc3c2)[nH]c2ccccc12 (centres undefined)
- IC50 [1]: 20.6 µM
- IC50 [2]: 17.4 µM

Structure (SMILES): O=C(NO)C(c1ccc(OC(F)(F)F)cc1)c1c(-c2ccc3ccccc3c2)[nH]c2ccccc12 (centres undefined)
- IC50 [1]: 10.2 µM
- IC50 [2]: 27.4 µM

Structure (SMILES): CC(=O)O[C@H]1C(=O)[C@@]2(C)[C@H]([C@H](OC(=O)c3ccccc3)[C@]3(O)C[C@H](OC(=O)[C@H](O)[C@@H](NC(=O)c4ccccc4)c4ccccc4)C(C)=C1C3(C)C)[C@]1(OC(C)=O)CO[C@@H]1C[C@@H]2O
- Activity [7]: inactive
- Activity [8]: inactive

Structure (SMILES): O=C(NO)C(c1ccc(F)cc1)c1c(-c2ccc3ccccc3c2)[nH]c2ccccc12 (centres undefined)
- IC50 [1]: 6.3 µM
- IC50 [2]: 18.2 µM

Structure (SMILES): Cn1nnc2c(C(N)=O)ncn2c1=O [TEMOZOLOMIDE]
- GI50 [3]: > 1000 µM

Structure (SMILES): Cn1c(-c2ccc3ccccc3c2)c(C(C(=O)NO)c2ccccc2Br)c2ccccc21 (centres undefined)
- IC50 [1]: 11.2 µM
- IC50 [2]: 24 µM

Structure (SMILES): CCN(CC)c1ccc(C(C(=O)NO)c2c(-c3ccc4ccccc4c3)[nH]c3ccccc23)cc1 (centres undefined)
- IC50 [1]: 7.9 µM
- IC50 [2]: 4.1 µM

Structure (SMILES): O=C(NO)C(c1ccccc1Br)c1c(-c2ccc3ccccc3c2)[nH]c2ccccc12 (centres undefined)
- IC50 [1]: 2.7 µM
- IC50 [2]: 13 µM

Structure (SMILES): O=C(NO)C(c1ccccc1Cl)c1c(-c2ccc3ccccc3c2)[nH]c2ccccc12 (centres undefined)
- IC50 [1]: 4.9 µM
- IC50 [2]: 31 µM
